Tests used:
[1] = biological target: T1, DmEcR/DmUSP (Drosophila melanogaster, UniProt P34021); experiment: UV-irradiation of receptor complex with ligand, then [3H]ponasterone A binding; settings: ligand 100 nM, 350 nm for 20 min, [3H]ponA 2.55 nM
T1 sequence (P34021 1-878): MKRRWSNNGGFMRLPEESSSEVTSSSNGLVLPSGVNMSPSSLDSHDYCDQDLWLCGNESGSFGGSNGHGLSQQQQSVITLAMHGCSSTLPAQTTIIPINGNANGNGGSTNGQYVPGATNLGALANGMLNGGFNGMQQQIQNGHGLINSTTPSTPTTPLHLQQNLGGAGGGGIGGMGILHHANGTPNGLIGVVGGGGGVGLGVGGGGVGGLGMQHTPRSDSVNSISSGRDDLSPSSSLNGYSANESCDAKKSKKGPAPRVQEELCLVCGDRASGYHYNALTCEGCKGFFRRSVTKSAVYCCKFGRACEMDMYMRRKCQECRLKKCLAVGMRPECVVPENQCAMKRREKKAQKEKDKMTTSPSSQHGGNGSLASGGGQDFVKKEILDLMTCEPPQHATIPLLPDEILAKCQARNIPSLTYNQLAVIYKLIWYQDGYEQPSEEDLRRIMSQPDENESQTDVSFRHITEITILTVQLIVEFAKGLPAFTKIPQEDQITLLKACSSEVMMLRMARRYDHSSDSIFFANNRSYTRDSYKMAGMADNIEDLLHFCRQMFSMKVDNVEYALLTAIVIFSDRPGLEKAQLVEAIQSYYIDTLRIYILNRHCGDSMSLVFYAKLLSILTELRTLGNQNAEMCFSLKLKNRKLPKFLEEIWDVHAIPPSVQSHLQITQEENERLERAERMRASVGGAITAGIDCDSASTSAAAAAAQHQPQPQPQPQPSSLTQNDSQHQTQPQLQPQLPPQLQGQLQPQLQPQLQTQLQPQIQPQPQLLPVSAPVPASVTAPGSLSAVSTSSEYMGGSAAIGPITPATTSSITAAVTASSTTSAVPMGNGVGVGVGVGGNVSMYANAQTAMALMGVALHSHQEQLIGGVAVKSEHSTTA
T1 sequence (P20153 1-508 partner): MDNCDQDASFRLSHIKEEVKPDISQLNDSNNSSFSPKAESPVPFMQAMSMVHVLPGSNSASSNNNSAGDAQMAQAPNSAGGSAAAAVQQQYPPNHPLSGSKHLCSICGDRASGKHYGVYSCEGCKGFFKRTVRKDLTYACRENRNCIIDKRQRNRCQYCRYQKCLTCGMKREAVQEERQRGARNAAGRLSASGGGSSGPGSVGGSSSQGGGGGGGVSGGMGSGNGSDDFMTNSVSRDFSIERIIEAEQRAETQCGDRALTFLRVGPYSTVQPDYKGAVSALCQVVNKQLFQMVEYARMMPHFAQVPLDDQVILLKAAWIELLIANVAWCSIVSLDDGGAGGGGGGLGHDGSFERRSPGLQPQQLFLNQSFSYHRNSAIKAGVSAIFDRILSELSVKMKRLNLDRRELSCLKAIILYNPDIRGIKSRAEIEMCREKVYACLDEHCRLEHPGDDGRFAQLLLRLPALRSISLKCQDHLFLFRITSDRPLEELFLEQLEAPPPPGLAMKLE
Procedure, shortened: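 Crude extracts of bacterially expressed DmEcR/DmUSP were incubated with 100 nM ligand at 7°C for 16 h to equilibrium. Samples were irradiated in quartz tubes on a merry-go-round at 350 nm for 20 min, with non-irradiated controls. Unbound steroid was stripped with fatty-acid-free BSA plus dextran-coated charcoal (10 mM Tris/HCl, pH 7.2), 5 min ice-cold, then spun at 13,000 × g. Supernatant was equilibrated with 2.55 nM [3H]ponA at 7°C, DCC-stripped again, and scintillation-counted. Duplicates.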

[2] = biological target: T2, CfEcR/CfUSP (Choristoneura fumiferana, UniProt O77255); experiment: UV-irradiation of receptor complex with ligand, then [3H]ponasterone A binding; settings: ligand 100 nM, 350 nm for 20 min, [3H]ponA 2.55 nM
T2 sequence (O77255 1-541): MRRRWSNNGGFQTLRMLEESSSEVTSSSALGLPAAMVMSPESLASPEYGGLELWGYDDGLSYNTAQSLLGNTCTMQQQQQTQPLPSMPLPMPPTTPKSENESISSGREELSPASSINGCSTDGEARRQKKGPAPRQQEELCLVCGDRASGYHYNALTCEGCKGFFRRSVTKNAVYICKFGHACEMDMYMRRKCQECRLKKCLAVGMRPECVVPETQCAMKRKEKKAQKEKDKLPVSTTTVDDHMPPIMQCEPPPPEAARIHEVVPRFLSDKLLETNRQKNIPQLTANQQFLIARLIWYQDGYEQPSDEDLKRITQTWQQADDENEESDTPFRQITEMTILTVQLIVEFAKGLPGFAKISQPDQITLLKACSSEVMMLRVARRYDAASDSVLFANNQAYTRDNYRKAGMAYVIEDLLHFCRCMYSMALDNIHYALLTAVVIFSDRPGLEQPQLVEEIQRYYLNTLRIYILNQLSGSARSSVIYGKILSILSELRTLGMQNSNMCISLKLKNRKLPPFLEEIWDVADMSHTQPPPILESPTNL
T2 sequence (O76202 1-472 partner): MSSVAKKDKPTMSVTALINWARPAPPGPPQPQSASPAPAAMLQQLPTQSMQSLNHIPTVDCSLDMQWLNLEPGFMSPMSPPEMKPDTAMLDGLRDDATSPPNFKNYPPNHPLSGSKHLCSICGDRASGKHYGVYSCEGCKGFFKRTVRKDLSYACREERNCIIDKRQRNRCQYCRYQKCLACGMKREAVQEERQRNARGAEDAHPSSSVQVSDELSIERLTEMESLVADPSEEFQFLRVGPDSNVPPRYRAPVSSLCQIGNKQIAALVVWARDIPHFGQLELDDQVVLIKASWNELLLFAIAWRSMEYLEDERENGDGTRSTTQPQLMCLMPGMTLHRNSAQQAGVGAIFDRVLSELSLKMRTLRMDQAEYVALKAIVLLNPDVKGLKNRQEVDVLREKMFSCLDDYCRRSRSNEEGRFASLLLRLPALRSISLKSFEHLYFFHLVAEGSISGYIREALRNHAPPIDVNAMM

| binding capacity for [3H]ponasterone A after irradiation with ligand (in words) ([1]; listed as 20E) | binding capacity for [3H]ponasterone A after irradiation with ligand (in words) ([2]; listed as 20E) | SMILES | binding capacity for [3H]ponasterone A after irradiation with ligand (in words) [1] | binding capacity for [3H]ponasterone A after irradiation with ligand (in words) [2] |
| --- | --- | --- | --- | --- |
| no blocking | no blocking | CC(C)(O)CC[C@@H](O)[C@](C)(O)[C@H]1CC[C@@]2(O)C3=CC(=O)[C@@H]4C[C@@H](O)[C@@H](O)C[C@]4(C)[C@H]3CC[C@]12C [compound 1, 20-hydroxyecdysone] | – | – |
| – | – | CC(C)CC[C@@H](O)[C@](C)(O)[C@H]1CC[C@@]2(O)C3=CC(=O)[C@@H]4C[C@@H](O)[C@@H](O)C[C@]4(C)C3=CC[C@]12C [compound 5, dacryhainansterone] | significantly reduced | significantly reduced |

From paper PMC355911 (Journal of Insect Science, 2002)
